For assay [1], the system named is Mycobacterium tuberculosis. Put plainly: Antitubercular activity against Mycobacterium bovis BCG after 6 days by microplate alamar blue assay. The format is functional. To be noted: variant bovis BCG, 144 h. In outline:
(§1)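 MABA run in 7H9GC medium, with drug diluted from DMSO stocks made at 100× the highest final concentration. Final levels were 100, 50, 10, 5, 2.5 and 1 μg/mL in triplicate, and the experiment was done three times. Inoculum was 2.5 × 10⁵ CFU/mL final. Alamar Blue plus Tween-80 was added once bacteria-only control wells turned pink, from day 6 on, and plates were read visually and by fluorescence after 24 h. Visual MIC is the lowest concentration preventing the blue-to-pink change. Mean percent inhibition was taken relative to bacteria-only and medium-only wells.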

Assay [2] concerns Mycobacterium tuberculosis. Put plainly: Antitubercular activity against Mycobacterium bovis BCG at 100 ug/ml after 6 days by microplate alamar blue assay. The following applies: variant bovis BCG, 144 h. The format is functional. Summed up:
as §1
Background: Resazurin is reduced to fluorescent resorufin, in cell work by metabolically active cells.

In assay [3] the test system is Mycobacterium tuberculosis. Put plainly: Antitubercular activity against Mycobacterium bovis BCG at 10 ug/ml after 6 days by microplate alamar blue assay. The format is functional. The following applies: variant bovis BCG, 144 h. In outline: as §1
In assay [4] the test system is Mycobacterium tuberculosis. Put plainly: Antitubercular activity against Mycobacterium bovis BCG at 50 ug/ml after 6 days by microplate alamar blue assay. The following applies: variant bovis BCG, 144 h. The format is functional. Summed up:
as §1

Assay [5] relates to Mycobacterium tuberculosis. Put plainly: Antitubercular activity against Mycobacterium bovis BCG at 1 to 5 ug/ml after 6 days by microplate alamar blue assay. In kind it is functional, variant bovis BCG. In outline:
as §1

Assay [6] has as its system Mycobacterium tuberculosis. Put plainly: Antitubercular activity against Mycobacterium bovis BCG at 5 ug/ml after 6 days by microplate alamar blue assay. In kind it is functional. To be noted: variant bovis BCG, 144 h. Summed up: as §1
Assay [7] has as its system Mycobacterium tuberculosis. Put plainly: Antitubercular activity against Mycobacterium bovis BCG at 0.5 to 1 ug/ml after 6 days by microplate alamar blue assay. In kind it is functional, variant bovis BCG. In outline:
as §1

The subject of assay [8] is Mycobacterium tuberculosis. Put plainly: Antitubercular activity against Mycobacterium bovis BCG at 1 ug/ml after 6 days by microplate alamar blue assay. The format is functional. The following applies: variant bovis BCG, 144 h. In outline: as §1

Each structure is given as a SMILES string. Converted amounts (≈) assume the structure as drawn.

Regarding `O=c1[nH]cc(C#Cc2ccccc2)c(=O)[nH]1`, the MIC50 (in general, an inhibitory concentration at the 50% level, which refers to growth in some studies and to a panel of isolates in others) in assay [1] was at least 10 µg/mL. 100 µg/mL produced 90% inhibition in assay [2]. Moreover, in assay [3], the inhibition (commonly how much of the control response was suppressed) at 10 µg/mL stood at 40%. For the same compound, in assay [4], the inhibition at 50 µg/mL was determined as 90%.
Regarding `CCCc1ccc(C#Cc2c[nH]c(=O)[nH]c2=O)cc1`, in assay [1], the MIC50 stood at 1 µg/mL (≈ 3.93 µM). The compound also showed an inhibition at 100 µg/mL in assay [2] of 100%. The “inhibition (INH)” value in assay [5] is listed as 50%. Besides, at 10 µg/mL the inhibition in assay [3] was 70%. In assay [4], this compound showed an inhibition at 50 µg/mL of 70%.
`CCCCCc1ccc(C#Cc2c[nH]c(=O)[nH]c2=O)cc1`: the MIC50 in assay [1] worked out at 1 µg/mL (≈ 3.54 µM). This compound displayed an inhibition at 100 µg/mL in assay [2] of 90%. Moreover, the “inhibition (INH)” value in assay [5] is recorded as 50%. For the same compound, testing at 10 µg/mL in assay [3] gave an inhibition of 60%. For the same compound, 50 µg/mL produced 60% inhibition in assay [4].
With `O=c1[nH]cc(C#Cc2ccccn2)c(=O)[nH]1`, in assay [1], the MIC50 was under 5 µg/mL. Besides, the inhibition at 100 µg/mL in assay [2] was 90%. Moreover, testing at 10 µg/mL in assay [3] gave an inhibition of 75%. In assay [4], this compound gave an inhibition at 50 µg/mL of 75%. This compound also came in with an inhibition at 5 µg/mL in assay [6] of 60%.
Compound `C(C#Cc1ccccn1)#Cc1ccccn1` had an MIC50 in assay [1] of under 0.5 µg/mL. In assay [2], this compound registered an inhibition at 100 µg/mL of 100%. In assay [3], this compound had an inhibition at 10 µg/mL of 100%. Also, in assay [7], the “inhibition (INH)” value is 80%. The inhibition at 50 µg/mL in assay [4] was found to be 100%.
In assay [1], `CCCc1cc2c[nH]c(=O)nc2o1` came in with an MIC50 of 10 µg/mL (≈ 56.1 µM). For the same compound, in assay [2], the inhibition at 100 µg/mL is 90%. Also, in assay [3], the inhibition at 10 µg/mL is 50%. Also, 50 µg/mL produced 50% inhibition in assay [4].
`CCCCCc1cc2c[nH]c(=O)nc2o1` registered an MIC50 in assay [1] of 100 µg/mL (≈ 485 µM).
`O=c1[nH]c(=O)n([C@H]2C[C@H](O)[C@@H](CO)O2)cc1C#Cc1ccccn1` gave an MIC50 in assay [1] of 1 µg/mL (≈ 3.04 µM). For the same compound, 100 µg/mL produced 50% inhibition in assay [2]. Further, the “inhibition (INH)” value in assay [5] amounted to 50%. Besides, 10 µg/mL produced 80% inhibition in assay [3]. In assay [4], this compound registered an inhibition at 50 µg/mL of 90%.
With `Nc1nc(=O)n([C@H]2C[C@H](O)[C@@H](CO)O2)cc1C#Cc1ccccn1`, the MIC50 in assay [1] stood at 1 µg/mL (≈ 3.05 µM). The same compound showed an inhibition at 100 µg/mL in assay [2] of 90%. Besides, the “inhibition (INH)” value in assay [5] amounted to 50%. Also, the inhibition at 10 µg/mL in assay [3] was 80%. This compound also displayed an inhibition at 50 µg/mL in assay [4] of 90%.
In assay [1], `N[C@@H]1CONC1=O` [CYCLOSERINE] showed an MIC50 of 5 µg/mL (≈ 49 µM). The same compound gave an inhibition at 10 µg/mL in assay [3] of 71%. Besides, the inhibition at 5 µg/mL in assay [6] stood at 50%.
Compound `NNC(=O)c1ccncc1` [ISONIAZID] yielded an MIC50 in assay [1] of under 1 µg/mL. In assay [8], this compound gave an inhibition at 1 µg/mL of 100%.
`CO[C@H]1/C=C/O[C@@]2(C)Oc3c(C)c(O)c4c(O)c(c(/C=N/N5CCN(C)CC5)c(O)c4c3C2=O)NC(=O)/C(C)=C\C=C\[C@H](C)[C@H](O)[C@@H](C)[C@@H](O)[C@@H](C)[C@H](OC(C)=O)[C@@H]1C` [RIFAMPIN]: the MIC50 in assay [1] is under 1 µg/mL. The same compound showed an inhibition at 1 µg/mL in assay [8] of 100%.
